# Published values from different studies.
# Compare with care: the assays were run in different laboratories.
# Organism: Candida albicans
# Read-out: microbial growth
SMILES,method,strain,time,notes,MIC
O=C1NN=C(N=Cc2ccc(O)cc2O)C1=NNn1c(-c2ccccc2)nc2ccccc2c1=O,broth dilution,,,,53.5 µM
CCOC(=O)CON,,SC5314,,,32 µg/mL
CC(=O)NCN1N=C(C)C(=NNn2c(-c3ccccc3)nc3ccccc3c2=O)C1=O,broth dilution,,,,120 µM
CC[C@@H]([C@H](C)O)n1ncn(-c2ccc(N3CCN(c4ccc(OC[C@@H]5CO[C@@](Cn6cncn6)(c6ccc(F)cc6F)C5)cc4)CC3)cc2)c1=O,,ATCC10231,72 h,,< 0.3 µM
COc1cc(-c2ccccc2)cc(C(C)C#Cc2c(C)nc(N)nc2N)c1 (racemic),resazurin,,,,250 µM
O=C(Cc1ccc(O)c(O)c1)NCCCCCCCC[P+](c1ccccc1)(c1ccccc1)c1ccccc1.[Br-],broth dilution,ATCC90028,24 h,,> 32 µg/mL
C[C@@H]1[C@H](O)[C@@H](C)/C=C/C=C/C=C/C=C/C=C/C=C/C=C/[C@H](O[C@@H]2O[C@H](C)[C@@H](O)[C@H](N)[C@@H]2O)C[C@@H]2O[C@](O)(C[C@@H](O)C[C@@H](O)[C@H](O)CC[C@@H](O)C[C@@H](O)CC(=O)O[C@H]1C)C[C@H](O)[C@H]2C(=O)O,,ATCC90028,,,0.63 µg/mL
OC(Cn1cncn1)(Cn1cncn1)c1ccc(F)cc1F,broth dilution,ATCC90028,24 h,,0.125 µg/mL
CC1=NN(CNc2ccc(Cl)cc2)C(=O)C1=NNn1c(-c2ccccc2)nc2ccccc2c1=O,broth dilution,,,,51.5 µM
O=C(CCCCCCCC[P+](c1ccccc1)(c1ccccc1)c1ccccc1)Nc1ccc(O)c(O)c1.[Br-],broth dilution,ATCC90028,24 h,,> 32 µg/mL
NOCC(=O)O,,SC5314,,,1000 µg/mL
O=C(CCCCCC[P+](c1ccccc1)(c1ccccc1)c1ccccc1)Nc1ccc(O)c(O)c1.[Br-],broth dilution,ATCC90028,24 h,,32 µg/mL
N=C(N)N1CC=C(c2coc(C(=O)Nc3ccc(C4=CCN(C(=N)N)CC4)c(F)c3)c2)CC1,broth dilution,,48 h,clinical isolate,0.78 µg/mL
CC1=NN(CNC(=O)c2ccccc2)C(=O)C1=NNn1c(-c2ccccc2)nc2ccccc2c1=O,broth dilution,,,,104 µM
O=C(CCCCCC[P+](c1ccccc1)(c1ccccc1)c1ccccc1)Nc1cc(O)c(O)c(O)c1.[Br-],broth dilution,ATCC90028,24 h,,> 32 µg/mL
